Source: ChEMBL document CHEMBL1154881, “Synthesis and antimicrobial activities of novel 1,5-diaryl pyrazoles” (2010)
Values after ≈ are worked out from the molar mass of the structure shown.

Tests used:
Klebsiella pneumoniae [1] = assay: Antibacterial activity against Klebsiella pneumoniae after 24 hrs by disk diffusion method; format: functional
Outline: (§1)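 Disc diffusion, each concentration tested in triplicate on nutrient agar seeded separately with fresh bacteria. Incubation 37 °C, 24 h. Solvent and growth controls included. Zones of inhibition recorded. The K. pneumoniae strain was recultured.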

Escherichia coli [2] = assay: Antibacterial activity against Escherichia coli ATTC 25922 after 24 hrs by disk diffusion method; format: functional; outline: as §1
Talaromyces marneffei [3] = assay: Antifungal activity against Penicillium marneffei at 10 to 50 ug/ml after 3 to 4 days; format: functional
Talaromyces marneffei [4] = assay: Antifungal activity against Penicillium marneffei after 3 to 4 days by serial plate dilution method; format: functional
Outline: (§2)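 Sabouraud's agar (peptone 1 g, D-glucose 4 g, agar 2 g per 100 ml water, pH 5.7) plates were lawned with spore suspension (a loopful in 3 ml normal saline) and dried 1 h at 37 °C. Wells were punched and filled with compound in DMSO at 10–50 mg/ml, with a DMSO control. Plates in triplicate, 37 °C for 3–4 days.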

[5] = tested on: Trichophyton mentagrophytes; assay: Antifungal activity against Trichophyton mentagrophytes after 3 to 4 days by serial plate dilution method; format: functional; outline: as §2
Pseudomonas aeruginosa [6] = assay: Antibacterial activity against Pseudomonas aeruginosa ATTC 27853 after 24 hrs by disk diffusion method; format: functional; outline: as §1
Klebsiella pneumoniae [7] = assay: Antibacterial activity against Klebsiella pneumoniae after 24 hrs by […]
[8] = tested on: Trichophyton mentagrophytes; assay: Antifungal activity against Trichophyton mentagrophytes at 10 to 50 ug/ml after 3 to 4 days; format: functional
Aspergillus fumigatus = assay: Antifungal activity against Aspergillus fumigatus NCIM 902 after 3 to 4 days by serial plate dilution method; format: functional; outline: as §2
Aspergillus flavus = assay: Antifungal activity against Aspergillus flavus NCIM 524 after 3 to 4 days by serial plate dilution method; format: functional; outline: as §2
Staphylococcus aureus [9] = assay: Antibacterial activity against Staphylococcus aureus ATTC 25923 after 24 hrs by disk diffusion method; format: functional; outline: as §1
Staphylococcus aureus [10] = assay: Antibacterial activity against Staphylococcus aureus ATTC 25923 after 24 hrs by broth dilution method; format: functional; conditions: ATTC 25923, 24 h
Escherichia coli [11] = assay: Antibacterial activity against Escherichia coli ATTC 25922 after 24 hrs by broth dilution method; format: functional; conditions: ATTC 25922, 24 h
Pseudomonas aeruginosa [12] = assay: Antibacterial activity against Pseudomonas aeruginosa ATTC 27853 after 24 hrs by broth dilution method; format: functional; conditions: ATTC 27853, 24 h
Klebsiella pneumoniae [13] = assay: Antibacterial activity against Klebsiella pneumoniae after 24 hrs by broth dilution method; format: functional

Compound	inhibition zone (IZ) (Klebsiella pneumoniae [1]) [mm]	inhibition zone (IZ) (Escherichia coli [2]) [mm]	MIC (Talaromyces marneffei [3]) [µg/mL]	inhibition zone (IZ) (Talaromyces marneffei [4]) [mm]	inhibition zone (IZ) [5] [mm]	inhibition zone (IZ) (Pseudomonas aeruginosa [6]) [mm]	MIC (Klebsiella pneumoniae [7]) [µg/mL]	MIC [8] [µg/mL]	inhibition zone (IZ) (Aspergillus fumigatus) [mm]	inhibition zone (IZ) (Aspergillus flavus) [mm]	inhibition zone (IZ) (Staphylococcus aureus [9]) [mm]	MIC (Staphylococcus aureus [10]) [µg/mL]	MIC (Escherichia coli [11]) [µg/mL]	MIC (Pseudomonas aeruginosa [12]) [µg/mL]	MIC (Klebsiella pneumoniae [13]) [µg/mL]
O=C(c1cc(-c2ccc(Cl)cc2)n(-c2ccc(F)cc2)n1)N1CCN(C(=O)C2CC2)CC1	19	20	12.5 (≈ 27.6 µM)	21	20	17	12.5 (≈ 27.6 µM)	12.5 (≈ 27.6 µM)	22	24	20	12.5 (≈ 27.6 µM)	12.5 (≈ 27.6 µM)		
CS(=O)(=O)OC1CCN(C(=O)c2cc(-c3ccc(Cl)cc3)n(-c3ccc(F)cc3)n2)CC1	23	28	12.5 (≈ 26.2 µM)	29	28	21	12.5 (≈ 26.2 µM)	12.5 (≈ 26.2 µM)	25	31	26	12.5 (≈ 26.2 µM)	12.5 (≈ 26.2 µM)	50 (≈ 105 µM)	
O=C(O)c1cn(C2CC2)c2cc(N3CCNCC3)c(F)cc2c1=O [CIPROFLOXACIN]	24	32				28	6.25 (≈ 18.9 µM)				23	6.25 (≈ 18.9 µM)	6.25 (≈ 18.9 µM)	6.25 (≈ 18.9 µM)	
CCNC(=O)N1CCN(C(=O)c2cc(-c3ccc(Cl)cc3)n(-c3ccc(F)cc3)n2)CC1	17	19	12.5 (≈ 27.4 µM)	19	24	<10	50 (≈ 110 µM)	12.5 (≈ 27.4 µM)	18	17	18	12.5 (≈ 27.4 µM)	12.5 (≈ 27.4 µM)		
O=C1CCN(C(=O)c2cc(-c3ccc(Cl)cc3)n(-c3ccc(F)cc3)n2)CC1	25	27	12.5 (≈ 31.4 µM)	29	24	18	12.5 (≈ 31.4 µM)	50 (≈ 126 µM)	26	18	24	12.5 (≈ 31.4 µM)	12.5 (≈ 31.4 µM)	12.5 (≈ 31.4 µM)	
C#CCN1CCN(C(=O)c2cc(-c3ccc(Cl)cc3)n(-c3ccc(F)cc3)n2)CC1	17	18		18	<10	<10			19	<10	18	12.5 (≈ 29.6 µM)	50 (≈ 118 µM)		50 (≈ 118 µM)
Cc1nc(-c2cc(-c3ccc(Cl)cc3)n(-c3ccc(F)cc3)n2)sc1C(=O)NNC(=O)NC(=O)c1ccc(C(F)(F)F)cc1	19	20	12.5 (≈ 19.4 µM)	22	17	<10	50 (≈ 77.8 µM)	12.5 (≈ 19.4 µM)	25	<10	19	12.5 (≈ 19.4 µM)	12.5 (≈ 19.4 µM)		
CCCCCC(=O)N1CCN(C(=O)c2cc(-c3ccc(Cl)cc3)n(-c3ccc(F)cc3)n2)CC1	21	18	12.5 (≈ 25.9 µM)	19	20	<10		12.5 (≈ 25.9 µM)	28	<10	18	12.5 (≈ 25.9 µM)	12.5 (≈ 25.9 µM)		
Cc1nc(-c2cc(-c3ccc(Cl)cc3)n(-c3ccc(F)cc3)n2)sc1C(=O)NN	19	18	12.5 (≈ 29.2 µM)	20	19	19	50 (≈ 117 µM)	12.5 (≈ 29.2 µM)	19	<10	20	12.5 (≈ 29.2 µM)	12.5 (≈ 29.2 µM)		
O=C(c1cc(-c2ccc(Cl)cc2)n(-c2ccc(F)cc2)n1)N1CCNCC1	19	<10		<10	19	19	12.5 (≈ 32.5 µM)	50 (≈ 130 µM)	23	25	<10			50 (≈ 130 µM)	
C=CCNC(=O)N1CCN(C(=O)c2cc(-c3ccc(Cl)cc3)n(-c3ccc(F)cc3)n2)CC1	19	19	12.5 (≈ 26.7 µM)	24	22	19	50 (≈ 107 µM)	12.5 (≈ 26.7 µM)	16	19	20	12.5 (≈ 26.7 µM)	12.5 (≈ 26.7 µM)		
N#Cc1ccc(-c2csc(-c3cc(-c4ccc(Cl)cc4)n(-c4ccc(F)cc4)n3)n2)cc1	17	20	12.5 (≈ 27.4 µM)	22	22	19		12.5 (≈ 27.4 µM)	<10	<10	19	12.5 (≈ 27.4 µM)	12.5 (≈ 27.4 µM)	50 (≈ 109 µM)	
O=C(c1cc(-c2ccc(Cl)cc2)n(-c2ccc(F)cc2)n1)N1CCC(O)CC1	21	24	12.5 (≈ 31.3 µM)	24	26	29	12.5 (≈ 31.3 µM)	12.5 (≈ 31.3 µM)	27	29	23	12.5 (≈ 31.3 µM)	12.5 (≈ 31.3 µM)		
N#Cc1ccc(NC(=O)N2CCN(C(=O)c3cc(-c4ccc(Cl)cc4)n(-c4ccc(F)cc4)n3)CC2)cc1	19	19	12.5 (≈ 23.6 µM)	23	21	<10		12.5 (≈ 23.6 µM)	24	<10	21	12.5 (≈ 23.6 µM)	12.5 (≈ 23.6 µM)		
